# Experimental data published in ChEMBL document CHEMBL1155063 (Bioorg Med Chem, 2008).
# The source made the active and inactive calls. The calls are words filed in the database; no cut-off is given here.
# Columns and labels:
# TK-10 = assay: Cytotoxicity against human TK10 cells at 10 uM after 48 hrs by MTT assay; format: functional; conditions: TK-10, 48 h, values are per cent of control
# In short: (§1)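 Single-dose screen in the NCI 60-cell-line panel, run according to the Developmental Therapeutics Program protocol (one-dose mean graph). The result is the growth percentage of treated cells relative to untreated control cells.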
# M14 = assay: Cytotoxicity against human M14 cells at 10 uM after 48 hrs by MTT assay; format: functional; conditions: M14, 48 h, values are per cent of control
# In short: (§2)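 Single-dose screen on the NCI 60-cell-line panel, run to the Developmental Therapeutics Program protocol (one-dose mean graph). Each value is the growth percentage of treated cells against untreated control cells.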
# U-251 = assay: Cytotoxicity against human U251 cells at 10 uM after 48 hrs by MTT assay; format: functional; conditions: U-251, 48 h, values are per cent of control; in short: as §1
# SK-MEL-2 = assay: Cytotoxicity against human SK-MEL-2 cells at 10 uM after 48 hrs by MTT assay; format: functional; conditions: SK-MEL-2, 48 h, values are per cent of control; in short: as §2
# UACC-257 = assay: Cytotoxicity against human UACC257 cells at 10 uM after 48 hrs by MTT assay; format: functional; conditions: UACC-257, 48 h, values are per cent of control; in short: as §1
# PC-3 = assay: Cytotoxicity against human PC3 cells at 10 uM after 48 hrs by MTT assay; format: functional; conditions: PC-3, 48 h, values are per cent of control; in short: as §2
# SF-268 = assay: Cytotoxicity against human SF268 cells at 10 uM after 48 hrs by MTT assay; format: functional; conditions: SF-268, 48 h, values are per cent of control; in short: as §2
# [1] = Cytotoxicity against human TERT immortalized BJ1 cells at 10 uM after 48 hrs by MTT assay relative to control; format: cell-based, BJ
# In short: (§3)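 hTERT-immortalized BJ1 fibroblasts were grown in DMEM with 10% FCS, 1 mM pyruvate and 4 mM […]. Cells (about 2 × 10^3 per well) were seeded and held 24 h at 37 °C. Compounds were freshly dissolved in DMSO, diluted into medium and left on the cells 48 h. MTT was added for 4 h, then SDS/DMF lysis buffer for 16 h. Absorbance was read at 550 nm and expressed relative to untreated cells (100%).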
# [2] = Cytotoxicity against human TERT immortalized BJ1 cells at 1 uM after 48 hrs by MTT assay relative to control; format: cell-based, BJ; in short: as §3
# SN12C = assay: Cytotoxicity against human SN12C cells at 10 uM after 48 hrs by MTT assay; format: functional; in short: as §2
# HOP-62 = assay: Cytotoxicity against human HOP62 cells at 10 uM after 48 hrs by MTT assay; format: functional; conditions: HOP-62, 48 h; in short: as §2
# HOP-92 = assay: Cytotoxicity against human HOP92 cells at 10 uM after 48 hrs by MTT assay; format: functional; conditions: HOP-92, 48 h; in short: as §2
# NCI-H23 = assay: Cytotoxicity against human NCI-H23 cells at 10 uM after 48 hrs by MTT assay; format: functional; conditions: NCI-H23, 48 h; in short: as §2
# COLO 205 = assay: Cytotoxicity against human COLO205 cells at 10 uM after 48 hrs by MTT assay; format: functional; conditions: COLO 205, 48 h, values are per cent of control; in short: as §2
# KM12 = assay: Cytotoxicity against human KM12 cells at 10 uM after 48 hrs by MTT assay; format: functional; conditions: KM12, 48 h; for growth, % of control at 10 µM: values are per cent of control; in short: as §2
# SW-620 = assay: Cytotoxicity against human SW620 cells at 10 uM after 48 hrs by MTT assay; format: functional; conditions: SW-620, 48 h, values are per cent of control; in short: as §1
# MDA-MB-435 = assay: Cytotoxicity against human MDA-MB-435 cells at 10 uM after 48 hrs by MTT assay; format: functional; conditions: MDA-MB-435, 48 h; in short: as §2
# OVCAR-3 = assay: Cytotoxicity against human OVCAR-3 cells at 10 uM after 48 hrs by MTT assay; format: functional; conditions: OVCAR-3, 48 h; in short: as §2
# OVCAR-5 = assay: Cytotoxicity against human OVCAR5 cells at 10 uM after 48 hrs by MTT assay; format: functional; conditions: OVCAR-5, 48 h; in short: as §2
# OVCAR-8 = assay: Cytotoxicity against human OVCAR8 cells at 10 uM after 48 hrs by MTT assay; format: functional; conditions: OVCAR-8, 48 h; in short: as §2
# HL-60 = assay: Cytotoxicity against human HL60 cells at 10 uM after 48 hrs by MTT assay; format: functional; conditions: HL-60, 48 h; in short: as §2
# K562 = assay: Cytotoxicity against human K562 cells at 10 uM after 48 hrs by MTT assay; format: functional; conditions: K562, 48 h; in short: as §2
# RPMI-8226 = assay: Cytotoxicity against human RPMI-8226 cells at 10 uM after 48 hrs by MTT assay; format: functional; conditions: RPMI-8226, 48 h; in short: as §2
# 786-0 = assay: Cytotoxicity against human 786-0 cells at 10 uM after 48 hrs by MTT assay; format: functional; conditions: 786-0, 48 h; in short: as §2
# ACHN = assay: Cytotoxicity against human ACHN cells at 10 uM after 48 hrs by MTT assay; format: functional; in short: as §2
# HCT-29 = assay: Growth percent of human HCT29 cells at 10 uM after 48 hrs by MTT assay; conditions: HCT-29, 48 h
# HCT-116 = assay: Growth percent of human HCT116 cells at 10 uM after 48 hrs by MTT assay; conditions: HCT-116, 48 h
# HCC 2998 = assay: Growth percent of human HCC2998 cells at 10 uM after 48 hrs by MTT assay; conditions: HCC 2998, 48 h
# [3] = Cell viability of human H1299 cells at 1 uM after 48 hrs by MTT assay relative to control; conditions: NCI-H1299, 48 h
# [4] = biological target: T1, Telomerase reverse transcriptase (Homo sapiens, UniProt O14746); assay: Effect on human TERT expressed in BJ1 cells at 10 uM after 24 hrs by SEAP assay relative to control; conditions: BJ
# [5] = biological target: T1, Telomerase reverse transcriptase; assay: Effect on human TERT expressed in BJ1 cells at 100 uM after 24 hrs by SEAP assay relative to control; conditions: BJ
# [6] = biological target: T1, Telomerase reverse transcriptase; assay: Effect on human TERT expressed in H1299 cells at 10 uM after 24 hrs by SEAP assay relative to control
# [7] = biological target: T1, Telomerase reverse transcriptase; assay: Effect on human TERT expressed in H1299 cells at 100 uM after 24 hrs by SEAP assay relative to control
# [8] = biological target: T1, Telomerase reverse transcriptase; assay: Inhibition of telomerase in human H1299 cells at 1 to 20 uM by TRAP assay; format: cell-based
# In short: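 Modified TRAP assay using 2 µg total lysate from H1299 lung cancer cells as the telomerase source. Compounds were tested at 1, 5, 10 and 20 µM. Products were resolved on 10% polyacrylamide gels and stained with SYBR Green. A Taq-polymerase internal control was included, along with positive and negative controls.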
# T1 sequence (O14746 whole entry): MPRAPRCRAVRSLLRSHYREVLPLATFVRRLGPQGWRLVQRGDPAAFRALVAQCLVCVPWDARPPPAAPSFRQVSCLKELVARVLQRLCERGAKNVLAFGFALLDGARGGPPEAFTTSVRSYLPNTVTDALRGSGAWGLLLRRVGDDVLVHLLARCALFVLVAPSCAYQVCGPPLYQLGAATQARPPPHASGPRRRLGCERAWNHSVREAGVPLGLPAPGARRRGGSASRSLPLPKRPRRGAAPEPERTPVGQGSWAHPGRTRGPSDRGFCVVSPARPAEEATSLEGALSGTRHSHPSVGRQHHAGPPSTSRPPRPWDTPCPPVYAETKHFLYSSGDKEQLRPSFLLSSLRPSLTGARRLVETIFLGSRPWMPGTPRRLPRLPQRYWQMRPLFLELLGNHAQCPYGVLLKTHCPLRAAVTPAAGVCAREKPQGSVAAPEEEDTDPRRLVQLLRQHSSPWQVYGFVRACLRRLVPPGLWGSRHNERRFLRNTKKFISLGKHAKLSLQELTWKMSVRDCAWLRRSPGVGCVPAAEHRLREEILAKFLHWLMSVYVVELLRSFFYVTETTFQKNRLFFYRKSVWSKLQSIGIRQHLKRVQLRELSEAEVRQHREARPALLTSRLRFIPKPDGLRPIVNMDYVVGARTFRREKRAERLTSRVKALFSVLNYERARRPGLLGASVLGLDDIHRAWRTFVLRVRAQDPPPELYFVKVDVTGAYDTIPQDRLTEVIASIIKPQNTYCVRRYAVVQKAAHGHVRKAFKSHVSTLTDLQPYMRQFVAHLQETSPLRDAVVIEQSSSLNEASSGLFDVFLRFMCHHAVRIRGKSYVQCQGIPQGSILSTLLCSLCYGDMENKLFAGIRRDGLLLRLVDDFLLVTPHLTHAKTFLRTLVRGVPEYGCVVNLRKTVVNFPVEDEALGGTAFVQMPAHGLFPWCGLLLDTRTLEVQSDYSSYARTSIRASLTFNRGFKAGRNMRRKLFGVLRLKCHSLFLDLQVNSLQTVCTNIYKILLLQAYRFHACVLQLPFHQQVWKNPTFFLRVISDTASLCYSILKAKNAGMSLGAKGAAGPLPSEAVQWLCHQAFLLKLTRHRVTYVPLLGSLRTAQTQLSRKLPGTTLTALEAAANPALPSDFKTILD
SMILES,"growth, % of control at 10 µM (TK-10)","growth, % of control at 10 µM (M14)","growth, % of control at 10 µM (U-251)","growth, % of control at 10 µM (SK-MEL-2)","growth, % of control at 10 µM (UACC-257)","growth, % of control at 10 µM (PC-3)","growth, % of control at 10 µM (SF-268)","viability at 48 h, 10 µM [1]","viability at 48 h, 1 µM [2]",growth percent at 10 µM (SN12C),growth percent at 10 µM (HOP-62),growth percent at 10 µM (HOP-92),growth percent at 10 µM (NCI-H23),"growth, % of control at 10 µM (COLO 205)","growth, % of control at 10 µM (SW-620)",growth percent at 10 µM (MDA-MB-435),growth percent at 10 µM (OVCAR-3),growth percent at 10 µM (OVCAR-5),growth percent at 10 µM (OVCAR-8),growth percent at 10 µM (HL-60),further results
CC(=O)Nc1ccc2c(c1)C(=O)c1cc(NC(C)=O)ccc1C2=O,118%,105%,95.1%,30.1%,27%,103%,114%,91%,106%,113%,111%,101%,94.2%,120%,103%,109%,111%,102%,99.8%,38.7%,growth percent at 10 µM (KM12): 106%; growth percent at 10 µM (K562): 98.5%; growth percent at 10 µM (RPMI-8226): 121%; growth percent at 10 µM (786-0): 97.7%; growth percent at 10 µM (ACHN): 96.9%; growth percent at 10 µM (HCT-29): 107%; growth percent at 10 µM (HCT-116): 102%; growth percent at 10 µM (HCC 2998): 105%; cell viability at 1 µM [3]: 117%; residual activity [4]: 117%; residual activity [5]: 117%; residual activity [6]: 87%; residual activity [7]: 74%
CN(C)CC(=O)Nc1ccc2c(c1)C(=O)c1cc(NC(=O)CN(C)C)ccc1C2=O,73.5%,75%,16.1%,-30.4%,-1.84%,59%,64.9%,45%,96%,28%,29%,56.1%,51.8%,-73.6%,23.4%,68.4%,43.6%,73.2%,32.3%,-65%,"growth, % of control at 10 µM (KM12): 67%; growth percent at 10 µM (K562): 34.9%; growth percent at 10 µM (RPMI-8226): 35%; growth percent at 10 µM (786-0): 68.6%; growth percent at 10 µM (ACHN): 66.4%; growth percent at 10 µM (HCT-29): 11.7%; growth percent at 10 µM (HCT-116): 19.1%; growth percent at 10 µM (HCC 2998): -74%; cell viability at 1 µM [3]: 92%; residual activity [4]: 44%; residual activity [5]: 3%; residual activity [6]: 40%; residual activity [7]: 21%"
CCN(CC)CCC(=O)Nc1ccc2c(c1)C(=O)c1cc(NC(=O)CCN(CC)CC)ccc1C2=O,17.2%,62.8%,21.6%,-60.4%,-14.5%,13.6%,35.2%,55%,103%,8.63%,11.7%,9.7%,30.3%,-49.7%,16.9%,71.1%,10.4%,33.6%,4.3%,14%,"Activity [8]: Active; growth, % of control at 10 µM (KM12): 21.8%; growth percent at 10 µM (K562): 8.1%; growth percent at 10 µM (RPMI-8226): -29%; growth percent at 10 µM (786-0): 24.7%; growth percent at 10 µM (ACHN): 11.1%; growth percent at 10 µM (HCT-29): 3.3%; growth percent at 10 µM (HCT-116): -32.5%; cell viability at 1 µM [3]: 106%; residual activity [4]: 49%; residual activity [5]: 37%; residual activity [6]: 35%; residual activity [7]: 26%"
O=C(CCN1CCCC1)Nc1ccc2c(c1)C(=O)c1cc(NC(=O)CCN3CCCC3)ccc1C2=O,31.2%,53.9%,18.2%,-45.2%,-17.9%,21.7%,26.7%,68%,82%,6.68%,18.8%,7.04%,31.5%,-29%,20%,68.8%,36.9%,18.8%,19.6%,85.8%,Activity [8]: Active; growth percent at 10 µM (KM12): 32.5%; growth percent at 10 µM (K562): 6.4%; growth percent at 10 µM (RPMI-8226): 47.9%; growth percent at 10 µM (786-0): 40.5%; growth percent at 10 µM (ACHN): 29.6%; growth percent at 10 µM (HCT-29): 19.5%; growth percent at 10 µM (HCT-116): 10.5%; growth percent at 10 µM (HCC 2998): 20%; cell viability at 1 µM [3]: 87%; residual activity [4]: 67%; residual activity [5]: 109%; residual activity [6]: 29%; residual activity [7]: 17%
O=C1c2ccc(NC(=O)C3CC3)cc2C(=O)c2cc(NC(=O)C3CC3)ccc21,136%,98.9%,72.6%,16.9%,108%,107%,95.1%,44%,60%,82.9%,91.6%,86.2%,95.8%,91.9%,105%,97.3%,103%,112%,94.3%,62.5%,growth percent at 10 µM (KM12): 92.7%; growth percent at 10 µM (K562): 91.6%; growth percent at 10 µM (RPMI-8226): 88.4%; growth percent at 10 µM (786-0): 94.9%; growth percent at 10 µM (ACHN): 86.7%; growth percent at 10 µM (HCT-29): 106%; growth percent at 10 µM (HCT-116): 87.1%; growth percent at 10 µM (HCC 2998): 132%; cell viability at 1 µM [3]: 46%; residual activity [6]: 81%; residual activity [7]: 81%
